This passage reports IC50 results from article PMC3658176 (Cancer cell, 2013).

Experiment [1] has as its target T1, H2-D^b (Mus musculus, UniProt P01899).
T1 sequence (P01899 25-362): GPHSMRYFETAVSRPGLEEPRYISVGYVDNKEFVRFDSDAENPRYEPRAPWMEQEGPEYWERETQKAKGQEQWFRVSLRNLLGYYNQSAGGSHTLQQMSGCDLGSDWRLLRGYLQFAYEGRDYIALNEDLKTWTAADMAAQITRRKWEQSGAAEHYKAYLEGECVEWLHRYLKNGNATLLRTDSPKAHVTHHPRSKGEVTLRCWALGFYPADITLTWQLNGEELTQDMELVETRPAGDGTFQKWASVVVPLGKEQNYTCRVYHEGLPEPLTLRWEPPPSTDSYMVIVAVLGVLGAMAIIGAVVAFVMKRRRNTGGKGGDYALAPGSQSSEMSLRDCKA
T1 sequence (P01887 21-119 partner): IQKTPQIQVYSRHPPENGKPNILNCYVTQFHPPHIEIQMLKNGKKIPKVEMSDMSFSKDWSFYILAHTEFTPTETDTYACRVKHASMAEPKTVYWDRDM
As to the kind of experiment: Cell-free competition MHC peptide binding assay, purified H2-D^b.

Experiment [2] has as its target T2, H2-K^b (Mus musculus, UniProt P01901).
T2 sequence (P01901 22-369): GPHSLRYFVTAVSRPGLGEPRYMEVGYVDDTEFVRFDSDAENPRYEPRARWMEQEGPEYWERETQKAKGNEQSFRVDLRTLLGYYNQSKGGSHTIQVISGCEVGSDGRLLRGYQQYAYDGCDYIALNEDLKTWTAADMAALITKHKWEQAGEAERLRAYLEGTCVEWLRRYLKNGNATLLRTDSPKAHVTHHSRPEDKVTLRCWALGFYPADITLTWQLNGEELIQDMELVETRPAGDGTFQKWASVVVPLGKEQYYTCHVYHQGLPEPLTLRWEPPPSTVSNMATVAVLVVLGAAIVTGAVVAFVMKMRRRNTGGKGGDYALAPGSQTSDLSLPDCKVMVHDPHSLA
T2 sequence (P01887 21-119 partner): T1 sequence (P01887 21-119 partner)
In words: Cell-free competition MHC peptide binding assay, purified H2-K^b.

Experiment [3] addresses HLA-A*0201 (Homo sapiens, UniProt P04439, D140Y/D185E/D98H/E176V/E277Q/G131W/G231S/I119V/I121R/I166T/I218V/L300P/L318F/N151K/N90K/P208A/P217A/Q86G/Q94H/R138H/R169H/T345S). As to the kind of experiment: Cell-free competition MHC peptide binding assay, purified HLA-A*0201. An outline of the steps: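 Purified MHC class I molecule incubated with a labelled probe peptide and graded concentrations of unlabelled test peptide. IC50 taken as the inhibitor peptide concentration that displaces half of the probe. Labelled probe concentration was below MHC concentration. Under these conditions, and where IC50 ≥ MHC concentration, IC50 approximates KD.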

pIC50: −log10 of the molar value. Where no end group is shown, it is not given here.

By pIC50 is commonly meant the negative decadic logarithm of the IC50, by convention in mol/L. Read a high pIC50 as a low IC50. As to EGPRNQDWL [EGP], the pIC50 in experiment [1] is 6.34.

Compound EGSRNQDWL [mgp100_25–33] had a pIC50 in experiment [1] of 4.64.

KVPRNQDWL [hgp100_25–33] had a pIC50 in experiment [1] of 6.73.

Consider SIYRYYGL [SIY], for which the pIC50 in experiment [2] was 8.96.

With `CC[C@H](C)[C@H](NC(=O)[C@@H](NC(=O)[C@@H](N)CO)[C@@H](C)CC)C(=O)N[C@@H](CC(N)=O)C(=O)N[C@@H](Cc1ccccc1)C(=O)N[C@@H](CCC(=O)O)C(=O)N[C@@H](CCCCN)C(=O)N[C@@H](CC(C)C)C(=O)O` [OVA257–264], the pIC50 in experiment [2] was 9.05.

Compound FMDGTMSQV [Tyr369–377] gave a pIC50 in experiment [3] of 8.38.
